Reference: PMC7673712 (Science Advances, 2020)

How the values were obtained:
[1] = NO absorption by ILs, gravimetric method; type: physicochemical; conditions: 30°C until full absorption
Method in brief: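 The system was purged with N2 (60 ml/min, 30 min). NO at atmospheric pressure was then bubbled at about 20 ml/min through about 1 g of test compound held in a metal block at 30°C. Uptake was weighed at regular intervals on a balance (±0.0001 g) until absorption was complete, and expressed as mol NO per mol compound.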

[2] = HNO release half-life of IL-NONOates in PBS, UV absorbance decay at 330 nm; type: physicochemical; conditions: IL-NONOate formed from the IL; 37°C, pH 7.4, 0.01 M phosphate buffer (PBS)
[3] = system: CT-26 cells and MCF-7 cells; test: Cellular RNS detection, red fluorescent dye, microscopy and flow cytometry; type: cell-based; conditions: after 4 hours of treatment, CT-26 and MCF-7 cells
Method in brief: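 CT-26 and MCF-7 cells (RPMI 1640, 10% FBS, 37°C, 5% CO2) grown in 24-well plates were preloaded with NO detection reagent for 2 h under normal culture conditions. The reagent was removed, and cells were exposed to test compound for 1, 2 or 4 h, with a commercial HNO donor as positive control. Cells were washed once, and red fluorescence was imaged by inverted fluorescence microscopy.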

CT-26 cells = test: Cellular GSH quantitative analysis; type: cell-based; conditions: 1.0 mM, 0.5 and 2 hours
Method in brief: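 CT-26 cells (RPMI 1640, 10% FBS, 37°C, 5% CO2) seeded in 24-well plates at 40,000 cells/well for 18 h. Medium replaced with serum-free medium containing test compound at various concentrations. After 0.5 or 2 h the cells were lysed and intracellular GSH was measured with a GSH/GSSG assay kit.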

[4] = ITC binding of ILs to cardiolipin; conditions: compared with [Ch][Tau] or [EMIm][APA]
Method in brief: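 Isothermal titration calorimetry at 25°C. An aqueous solution of test compound in the syringe was titrated into aqueous 18:1 cardiolipin in the sample cell. One small injection was followed by 28 larger injections, each lasting 10 s, with 120 s between injections and stirring at 1001 rpm. The binding constant was obtained from analysis of the calorimetric data.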

t1/2 (HNO release half-life) [2] [h] | SMILES | Absorption capacity [1] | further results
16 | CCn1cc[n+](C)c1.NCCCS(=O)(=O)[O-] [[EMIm][APS]] | 2.79 mol NO per mol of IL | 
 | C[N+](C)(CCO)CCO.NCCS(=O)(=O)[O-] [[HEMN][Tau]] | 2.51 mol NO per mol of IL | 
 | [Na+].[Na+].[O-][N+]([O-])=NO [AS, Na2N2O3] |  | intracellular RNS level [3]: failed to achieve this goal; intracellular GSH levels (CT-26 cells): restoration of GSH
 | C[N+](C)(C)CCO.NCCS(=O)(=O)[O-] [[Ch][Tau]] | 1.67 mol NO per mol of IL | 
16.6 | CCn1cc[n+](C)c1.NCCC(=O)[O-] [[EMIm][APA]] | 2.11 mol NO per mol of IL | 
5.4 | CCn1cc[n+](C)c1.NCS(=O)(=O)[O-] [[EMIm][AMS]] | 1.38 mol NO per mol of IL | 
17.68 | C[N+](C)(C)CCO.NCCC(=O)[O-] [[Ch][APA]] | 1.70 mol NO per mol of IL | binding constant with CL, comparison [4]: significantly higher
 | CCn1cc[n+](C)c1.NCCS(=O)(=O)[O-] [[EMIm][Tau]] | 2.28 mol NO per mol of IL | 
 | C1CCC2=NCCCN2CC1.NCCS(=O)(=O)O [[DBU][Tau]] | 2.79 mol NO per mol of IL | 

SMILES | t1/2 (HNO release half-life) [2] [h] | Absorption capacity [1] | further results
CCCCCCCCCCCCCC[P+](CCCCCC)(CCCCCC)CCCCCC.NCCS(=O)(=O)[O-] [[P66614][Tau]] | 5.42 | 3.33 mol NO per mol of IL | 
